Key:
[1] = molecular target: T1, Angiotensin-converting enzyme (Rattus norvegicus, UniProt P47820); experiment: Inhibitory activity against Angiotensin I converting enzyme
T1 sequence (P47820 whole entry): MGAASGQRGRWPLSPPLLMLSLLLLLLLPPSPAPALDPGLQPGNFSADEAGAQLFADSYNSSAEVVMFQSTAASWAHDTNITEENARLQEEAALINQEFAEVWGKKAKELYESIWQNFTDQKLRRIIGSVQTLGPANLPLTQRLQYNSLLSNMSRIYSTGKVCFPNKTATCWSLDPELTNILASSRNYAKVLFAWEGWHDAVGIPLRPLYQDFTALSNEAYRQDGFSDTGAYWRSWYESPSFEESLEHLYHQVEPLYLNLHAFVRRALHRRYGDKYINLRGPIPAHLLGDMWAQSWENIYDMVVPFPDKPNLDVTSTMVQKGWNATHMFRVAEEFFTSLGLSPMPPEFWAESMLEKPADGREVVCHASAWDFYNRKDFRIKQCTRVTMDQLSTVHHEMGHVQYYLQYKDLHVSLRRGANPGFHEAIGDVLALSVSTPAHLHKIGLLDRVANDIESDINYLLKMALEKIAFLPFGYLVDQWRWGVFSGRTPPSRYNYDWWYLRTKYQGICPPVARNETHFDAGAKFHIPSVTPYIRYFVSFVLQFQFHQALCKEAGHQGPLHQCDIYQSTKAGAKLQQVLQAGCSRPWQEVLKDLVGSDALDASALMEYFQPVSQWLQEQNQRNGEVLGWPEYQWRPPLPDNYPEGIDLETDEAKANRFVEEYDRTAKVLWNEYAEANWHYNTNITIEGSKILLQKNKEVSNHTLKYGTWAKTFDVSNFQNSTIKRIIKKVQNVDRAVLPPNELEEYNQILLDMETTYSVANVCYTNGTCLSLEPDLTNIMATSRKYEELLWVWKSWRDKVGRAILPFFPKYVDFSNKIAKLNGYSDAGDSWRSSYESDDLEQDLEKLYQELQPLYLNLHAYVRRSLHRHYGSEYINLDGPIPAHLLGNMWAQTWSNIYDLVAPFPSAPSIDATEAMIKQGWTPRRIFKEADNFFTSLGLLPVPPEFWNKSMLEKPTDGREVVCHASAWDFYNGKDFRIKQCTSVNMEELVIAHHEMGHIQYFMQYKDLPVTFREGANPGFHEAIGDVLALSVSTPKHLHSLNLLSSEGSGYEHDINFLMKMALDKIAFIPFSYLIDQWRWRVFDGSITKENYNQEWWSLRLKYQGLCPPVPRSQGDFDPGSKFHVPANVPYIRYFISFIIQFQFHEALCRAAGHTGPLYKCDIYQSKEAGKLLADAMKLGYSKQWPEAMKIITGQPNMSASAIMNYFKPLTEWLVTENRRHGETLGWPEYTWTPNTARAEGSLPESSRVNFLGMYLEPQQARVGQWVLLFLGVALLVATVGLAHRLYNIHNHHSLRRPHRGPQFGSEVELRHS

Canis familiaris [2] = experiment: Compound was evaluated for antihypertensive activity in conscious renal hypertensive dogs at a 30 mg/kg dose given orally; format: functional, Canis lupus familiaris; details: route oral
How it was run: (§1)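 Conscious mongrel dogs made hypertensive by bilateral renal artery constriction (Goldblatt). Drug given by gavage in gelatine capsules; systolic pressure fall vs 0 time, observed up to 7 h; Dunnett's t test.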

[3] = molecular target: T2, Angiotensin-converting enzyme (Rattus norvegicus) (UniProt P47820); experiment: Compound was evaluated for ACE inhibitory activity in conscious normotensive rats at a dose 1 mg/kg given intravenously by determining percent reduction in Angiotensin I converting enzyme response; format: organism-based; parameters: dose 1 mg/kg
T2 sequence (whole entry): T1 sequence (P47820 whole entry)

[4] = molecular target: T2, Angiotensin-converting enzyme (Rattus norvegicus); experiment: Compound was evaluated for ACE inhibitory activity in conscious normotensive rats at a dose 10 mg/kg given intravenously by determining percent reduction in Angiotensin I converting enzyme response; format: organism-based; parameters: dose 10 mg/kg
Canis familiaris [5] = experiment: Compound was evaluated for antihypertensive activity in conscious renal hypertensive dogs at a 10 mg/kg dose given orally; format: functional, Canis lupus familiaris; details: route oral; how it was run: as §1
[6] = molecular target: T2, Angiotensin-converting enzyme (Rattus norvegicus); experiment: Compound was evaluated for ACE inhibitory activity in conscious normotensive rats at a dose 10 mg/kg given intravenously by determining percent reduction in Angiotensin I converting enzyme; format: organism-based; parameters: dose 10 mg/kg

Row | SMILES | IC50 [1] | further results
1 | CC(C)(C)OC(=O)[C@@H]1CCCN1C(=O)[C@H]1CCC[C@H]1SC(=O)c1ccccc1 | 124 µM | 
2 | CC1(C)CC[C@@H](C(=O)N2CCC[C@H]2C(=O)O)[C@@H]1S | 215 µM | 
3 | C[C@H](CS)C(=O)N1CCC[C@H]1C(=O)O [CAPTOPRIL] |  | SBP decrease (Canis familiaris [2]): -19%; SBP decrease (Canis familiaris [5]): -15%
4 | O=C(S[C@H]1CC[C@@H]1C(=O)N1CCC[C@H]1C(=O)O)c1ccccc1 | 250 µM | SBP decrease (Canis familiaris [2]): -19%; Reduction [3]: -18%; SBP decrease (Canis familiaris [5]): <10%; Change in ACE response [4]: -30%
5 | O=C(S[C@@H]1CC[C@H]1C(=O)N1CCC[C@H]1C(=O)O)c1ccccc1 | 5.5 µM | SBP decrease (Canis familiaris [2]): -17%; Reduction [3]: -45%; SBP decrease (Canis familiaris [5]): -15%; Reduction [6]: -60%
6 | CC(C)(C)OC(=O)[C@@H]1CCCN1C(=O)[C@@H]1CCC[C@@H]1SC(=O)c1ccccc1 | 250 µM | 
7 | CC1(C)CC[C@@H](C(=O)N2CCC[C@H]2C(=O)O)[C@H]1SC(=O)c1ccccc1 | 250 µM | 
8 | O=C(O)[C@@H]1CCCN1C(=O)C1CCCCC1S (some centres not stated) | 11.3 µM | 
9 | O=C(S[C@@H]1CCC[C@@H]1C(=O)N1CCC[C@H]1C(=O)O)c1ccccc1 | 250 µM | 
10 | O=C(S[C@@H]1CCC[C@H]1C(=O)N1CCC[C@H]1C(=O)O)c1ccccc1 | 0.58 µM | SBP decrease (Canis familiaris [2]): -18%; SBP decrease (Canis familiaris [5]): -15%; Change in ACE response [4]: -80%
11 | O=C(S[C@H]1CCC[C@H]1C(=O)N1CCC[C@H]1C(=O)O)c1ccccc1 | 144 µM | 
12 | O=C(O)[C@@H]1CCCN1C(=O)[C@H]1CCC[C@H]1S | 206 µM | 

The remaining compounds from weak to strong by IC50 [1], led by results:

Row | IC50 [1] | SMILES | further results
13 | 250 µM | CC1(C)CC[C@H](C(=O)N2CCC[C@H]2C(=O)O)[C@H]1S | 
14 | 250 µM | CC(C)(C)OC(=O)[C@@H]1CCCN1C(=O)[C@@H]1CCC(C)(C)[C@@H]1SC(=O)c1ccccc1 | 
15 | 250 µM | CC1(C)CC[C@H](C(=O)N2CCC[C@H]2C(=O)O)[C@H]1SC(=O)c1ccccc1 | 
16 | 250 µM | CC(C)(C)OC(=O)[C@@H]1CCCN1C(=O)[C@@H]1CC[C@H]1SC(=O)c1ccccc1 | 
17 | 250 µM | CC(C)(C)OC(=O)[C@@H]1CCCN1C(=O)[C@H]1CC[C@@H]1SC(=O)c1ccccc1 | 
18 | 250 µM | CC(C)(C)OC(=O)[C@@H]1CCCN1C(=O)[C@H]1CCC[C@@H]1SC(=O)c1ccccc1 | 
19 | 250 µM | CC(C)(C)OC(=O)[C@@H]1CCCN1C(=O)[C@H]1CCC(C)(C)[C@@H]1SC(=O)c1ccccc1 | 
20 | 250 µM | CC(C)(C)OC(=O)[C@@H]1CCCN1C(=O)[C@@H]1CCC[C@H]1SC(=O)c1ccccc1 | 
21 | 144 µM | O=C(S[C@H]1CCC[C@@H]1C(=O)N1CCC[C@H]1C(=O)O)c1ccccc1 | 
22 | 34.2 µM | O=C(O)[C@@H]1CCCN1C(=O)[C@H]1CCC[C@@H]1S | 
23 | 19.5 µM | O=C(O)[C@@H]1CCCN1C(=O)[C@@H]1CCC[C@@H]1S | SBP decrease (Canis familiaris [2]): <10%; Reduction [3]: -22%; Change in ACE response [4]: -41%
24 | 12.7 µM | O=C(O)[C@@H]1CCCN1C(=O)[C@H]1CC[C@@H]1S | 
25 | 1.64 µM | O=C(O)[C@@H]1CCCN1C(=O)C1CCCC1S (some centres not stated) | 
26 | 1.26 µM | O=C(O)[C@@H]1CCCN1C(=O)[C@@H]1CC[C@H]1S | SBP decrease (Canis familiaris [2]): <10%
27 | 1.11 µM | O=C(O)[C@@H]1CCCN1C(=O)[C@@H]1CCC[C@H]1S | SBP decrease (Canis familiaris [2]): -21%; Reduction [3]: -42%; SBP decrease (Canis familiaris [5]): -18%; Change in ACE response [4]: -75%

Source: ChEMBL document CHEMBL1123522, “Angiotensin converting enzyme inhibitors as antihypertensive agents: 1-[(2-mercaptocycloalkyl)carbonyl]-L-prolines” (J Med Chem, 1986)
